Results from the RNAGym collection of RNA variant scans (doi:10.1101/gad.245936.114).
Fewer inactive variants are shown than the library holds.

B1: tRNA (parent)
chain: CUCUCGGUAGCCAAGUUGGUUUAAGGCGCAAGACUUUAAUUUAUCACUACGAAAUCUUGAGAUCGGGCGUUCGACUCGCCCCCGGGAGAUUUUUUCCUCGAGCAA

Variants of: B1
Assay: nonsense suppression (GFP-seq) (ratio to wild type); higher = more function; SUP4oc tRNA, yeast GFP reporter sort-seq
Method in brief: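 Each variant's nonsense suppression (GFPSEQ) is a cell-share-weighted bin median GFP/RFP relative to the unmutated parent tRNA. Yeast with genome-integrated tRNA variants from a ~3% random-mutation library, a galactose-driven GFP ochre reporter and RFP were grown in raffinose/galactose medium with 80 mg/L adenine, then sorted into GFP/RFP bins for Illumina sequencing. Variants needed ≥100 reads and ≥30 cells.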
In the case of C12A A24C, the nonsense suppression is reported as 0.035.
A9U gave a nonsense suppression of 0.802.
Variant C12U G25A G61C has a nonsense suppression of 0.823.
In the case of C12U A24U U71G, the nonsense suppression is reported as ≤ 0.026.
With C11U U55A G61C G88C the nonsense suppression was ≤ 0.026.
For A9U C81U, the nonsense suppression was 0.0272.
For A9U C81A, the nonsense suppression was ≤ 0.026.
Variant A9U G73A has a nonsense suppression of 0.0814.
With A13C A87G the nonsense suppression was 0.127.
A13C A87C showed a nonsense suppression of 0.0539.
For C11G A24U A62C C68G, the nonsense suppression was ≤ 0.026.
With C11U C27G A74G the nonsense suppression was ≤ 0.026.
For C11A U71C A89G, the nonsense suppression was ≤ 0.026.
With A13C A89G the nonsense suppression was 0.122.
In the case of C12A A89G, the nonsense suppression is reported as ≤ 0.026.
A9U G84A showed a nonsense suppression of 0.138.
A9U G84U showed a nonsense suppression of 0.0747.
In the case of G10A A60C G66C G78A, the nonsense suppression is reported as ≤ 0.026.
In the case of C12U G26U G84A, the nonsense suppression is reported as ≤ 0.026.
For C11G U20C G25U U63G C75A G78C, the nonsense suppression was ≤ 0.026.
With A13C A30G the nonsense suppression was 0.892.
For G10A C11U C64U, the nonsense suppression was ≤ 0.026.
In the case of C11A A60C, the nonsense suppression is reported as ≤ 0.026.
With A9U C77U the nonsense suppression was 0.0389.
With C11U C68A U76C C83G the nonsense suppression was ≤ 0.026.
For C11U G32U G69C G85C, the nonsense suppression was ≤ 0.026.
For A13C C64U, the nonsense suppression was 0.0428.
Variant C12G U16C A23G has a nonsense suppression of 0.207.
In the case of G10C G26U G86A G88A, the nonsense suppression is reported as ≤ 0.026.
For C11G C12A U35G U55C U76A G84U, the nonsense suppression was ≤ 0.026.
In the case of G10C C77U, the nonsense suppression is reported as ≤ 0.026.
For G10C C77G, the nonsense suppression was ≤ 0.026.
For G10A A31C, the nonsense suppression was ≤ 0.026.
In the case of G10U A14U, the nonsense suppression is reported as 0.19.
In the case of C11A G26C G66U, the nonsense suppression is reported as ≤ 0.026.
For G10C A13G G15A U57C, the nonsense suppression was ≤ 0.026.
In the case of A9U G18C, the nonsense suppression is reported as ≤ 0.026.
For C11A U16C, the nonsense suppression was ≤ 0.026.
With A13C the nonsense suppression was 1.13.
In the case of C11G A24G A74G, the nonsense suppression is reported as ≤ 0.026.
In the case of C11A G26A U70A, the nonsense suppression is reported as ≤ 0.026.
Work on A13C A33U yielded a nonsense suppression of 0.0508.
For C11G U63A U70G, the nonsense suppression was ≤ 0.026.
In the case of G10U U21C A74U, the nonsense suppression is reported as ≤ 0.026.
In the case of C11G C34A U63A G65C, the nonsense suppression is reported as ≤ 0.026.
Work on A9U G28A C75U yielded a nonsense suppression of 0.0978.
In the case of C11G U16G U58A G61A G67C, the nonsense suppression is reported as ≤ 0.026.
In the case of C12U U63A, the nonsense suppression is reported as 0.697.
In the case of C12U U63G, the nonsense suppression is reported as 0.121.
For C12U U55C, the nonsense suppression was 0.0665.
In the case of C12G C27U, the nonsense suppression is reported as ≤ 0.026.
Work on C12U G85U yielded a nonsense suppression of 0.0919.
Variant C12U G85C has a nonsense suppression of 0.111.
In the case of G10A A13C, the nonsense suppression is reported as 0.0618.
Variant C12U A24U has a nonsense suppression of 0.118.
C12U G78U gave a nonsense suppression of 0.0326.
Work on C12U G78A yielded a nonsense suppression of 0.0268.
With A9U G61A C72A the nonsense suppression was ≤ 0.026.
With A9U C12G U35G C72A the nonsense suppression was ≤ 0.026.
C12U U16C G28A showed a nonsense suppression of 0.295.
With C12G U21A G59U the nonsense suppression was ≤ 0.026.
In the case of C12U G61U, the nonsense suppression is reported as 0.248.
Variant A9U A54G has a nonsense suppression of 0.0306.
A9U A54C gave a nonsense suppression of 0.0503.
With A9U A54U the nonsense suppression was 0.222.
With A9U C64U the nonsense suppression was 0.0349.
For A9U A33G, the nonsense suppression was 0.0334.
A9U A30G gave a nonsense suppression of 0.0995.
For C12G A54G U57G A60U C77U, the nonsense suppression was ≤ 0.026.
For G10A G32C, the nonsense suppression was ≤ 0.026.
With A9U U16G the nonsense suppression was 0.202.
Work on A9U U16A yielded a nonsense suppression of 0.13.
In the case of G10A U63G, the nonsense suppression is reported as 0.0314.
For C11G C56G G84U, the nonsense suppression was ≤ 0.026.
With G10C C29G C79U the nonsense suppression was ≤ 0.026.
In the case of C11G U16G G66A, the nonsense suppression is reported as ≤ 0.026.
For C12U A31G C77G, the nonsense suppression was ≤ 0.026.
With C11U A23G A31G U76A the nonsense suppression was ≤ 0.026.
For C12G C68G G69U A89U, the nonsense suppression was 0.0702.
In the case of A9U G10A, the nonsense suppression is reported as 0.0292.
Variant C12U A30G has a nonsense suppression of 0.363.
With C11U C12A G88A the nonsense suppression was ≤ 0.026.
A9U G61C gave a nonsense suppression of 0.197.
Work on A9U G61U yielded a nonsense suppression of 0.573.
With A9U G61A the nonsense suppression was 0.195.
For C11U A31G C77G, the nonsense suppression was ≤ 0.026.
With G10U G84A G86U the nonsense suppression was ≤ 0.026.
With C12G A14G A33G the nonsense suppression was ≤ 0.026.
In the case of G10A C29G A54G, the nonsense suppression is reported as ≤ 0.026.
For C11G C29G G61U, the nonsense suppression was ≤ 0.026.
For G10U G66U G85A, the nonsense suppression was ≤ 0.026.
In the case of G10U C77G, the nonsense suppression is reported as ≤ 0.026.
In the case of A13C C29U, the nonsense suppression is reported as 0.806.
For C11G A31G, the nonsense suppression was ≤ 0.026.
With C11G A31U the nonsense suppression was ≤ 0.026.
For C12U A31G G65A, the nonsense suppression was ≤ 0.026.
G10U U55C gave a nonsense suppression of 0.0469.
A9U A74U showed a nonsense suppression of 0.106.
A9U A74G gave a nonsense suppression of 0.0977.
With G10C G15C U20G the nonsense suppression was ≤ 0.026.
In the case of A13C A23G A31U, the nonsense suppression is reported as ≤ 0.026.
In the case of C12U A13C U20A, the nonsense suppression is reported as ≤ 0.026.
With A13C C72U the nonsense suppression was 0.23.
For G10C G73C A87U, the nonsense suppression was ≤ 0.026.
In the case of C12U U55G U70G C83U, the nonsense suppression is reported as ≤ 0.026.
With C12U G25A A74G the nonsense suppression was ≤ 0.026.
For G10U C34G U63A C81U, the nonsense suppression was ≤ 0.026.
A9G U63C gave a nonsense suppression of 0.772.
For C11G G59A C64A, the nonsense suppression was ≤ 0.026.
With C12G C56G G65A A74U the nonsense suppression was ≤ 0.026.
In the case of A9G U76G C80G, the nonsense suppression is reported as ≤ 0.026.
In the case of C11U, the nonsense suppression is reported as ≤ 0.026.
With G10A G59A the nonsense suppression was ≤ 0.026.
In the case of C12A G61C G66C, the nonsense suppression is reported as ≤ 0.026.
With C11U G19A G25A C29U G59A the nonsense suppression was ≤ 0.026.
In the case of C11U U70G C79A, the nonsense suppression is reported as ≤ 0.026.
For A9U U21G U22C, the nonsense suppression was ≤ 0.026.
For A13C C27A G61C C75G, the nonsense suppression was ≤ 0.026.
In the case of C11A U17C, the nonsense suppression is reported as ≤ 0.026.
For A9U G78A, the nonsense suppression was 0.0365.
With C11G U35C A74U C82A the nonsense suppression was ≤ 0.026.
For G10U C29A, the nonsense suppression was ≤ 0.026.
Work on C12A G78A yielded a nonsense suppression of 0.045.
Variant A9U G86A has a nonsense suppression of 0.0496.
For C11A A14G U63C, the nonsense suppression was ≤ 0.026.
In the case of C12U G19U U57C C77A A89U, the nonsense suppression is reported as ≤ 0.026.
Work on A9U G66A yielded a nonsense suppression of 0.0305.
For C11U C56G G73C G78A C79G, the nonsense suppression was ≤ 0.026.
In the case of A13C C68U, the nonsense suppression is reported as 0.836.
In the case of A9U G25U G26C C64A G65A G73A, the nonsense suppression is reported as ≤ 0.026.
In the case of A13C A54G G73C, the nonsense suppression is reported as ≤ 0.026.
With C12G A33U the nonsense suppression was ≤ 0.026.
With C11U G78U the nonsense suppression was ≤ 0.026.
With G10A C27U the nonsense suppression was ≤ 0.026.
In the case of C11G A30G G67U, the nonsense suppression is reported as ≤ 0.026.
With G10A C64G the nonsense suppression was ≤ 0.026.
In the case of C12U G88U, the nonsense suppression is reported as 0.0717.
With G10U C27U C29A A60C U76G the nonsense suppression was ≤ 0.026.
With C11A U63G the nonsense suppression was ≤ 0.026.
With A9U C11U G32C C34G A54U the nonsense suppression was ≤ 0.026.
C12G G25C C75A showed a nonsense suppression of 0.482.
In the case of C12G U71G, the nonsense suppression is reported as 0.859.
Variant C11G G66A G69C has a nonsense suppression of 0.0424.
With A9U U35G G73A A74U the nonsense suppression was ≤ 0.026.
C12U A54U showed a nonsense suppression of 0.229.
For C12U A54C, the nonsense suppression was 0.0512.
With C12U A54G the nonsense suppression was 0.0372.
A9U U63C gave a nonsense suppression of 0.0507.
With C11U U22C the nonsense suppression was 0.0289.
C11U G26A U63C gave a nonsense suppression of 0.212.
For C11G U17C U21C U63C, the nonsense suppression was ≤ 0.026.
Variant A9U U17C has a nonsense suppression of 0.128.
With G10C C27G G73C the nonsense suppression was ≤ 0.026.
For C11A C12U G59A U71A, the nonsense suppression was ≤ 0.026.
With A9U U55A the nonsense suppression was ≤ 0.026.
In the case of C12G U17C U21G, the nonsense suppression is reported as ≤ 0.026.
For C12A G32C U57G, the nonsense suppression was ≤ 0.026.
For A9U A13U, the nonsense suppression was 0.819.
With C11A G66C the nonsense suppression was ≤ 0.026.
With G10C G25C G61C U71A the nonsense suppression was ≤ 0.026.
In the case of G10A G32C G88C, the nonsense suppression is reported as ≤ 0.026.
For C11G G15U G78C, the nonsense suppression was ≤ 0.026.
For G10U G18A C75U, the nonsense suppression was ≤ 0.026.
For A9U C12A A13C C72U C79A, the nonsense suppression was ≤ 0.026.
For C12U C29G U35A, the nonsense suppression was ≤ 0.026.
In the case of C11U G18A, the nonsense suppression is reported as ≤ 0.026.
For C11A U58A G69A, the nonsense suppression was ≤ 0.026.
